# Data as given in article PMC11238050 (Research and Practice in Thrombosis and Haemostasis, 2024).
# Where two headings read alike, the source gives them in different places.
# Columns and labels:
# [1] = system: human platelet thrombus formation; assay: Collagen-coated perfusion chamber analysis; assay type: cell-based; details: 0.32 mM SAB
# Summary of the method: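 Heparinised (5 U/mL) human whole blood was labelled with 1 μM DiOC6 for 20 min at 37 °C, then incubated with test compound or PBS for 10 min. It was perfused over a collagen-coated glass chamber for 3 min at 1800 or 300 s^−1. Platelet adhesion was recorded by fluorescence microscopy during perfusion, and thrombus mean fluorescence intensity was quantified.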
# [2] = system: Human gel-filtered platelet; assay: Thrombin-induced platelet aggregation assay; assay type: cell-based; details: […] SAB, 0.02 U/mL thrombin
# Summary of the method: (§1)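 Human platelets in PRP or PIPES buffer, adjusted to 3.0 × 10^8/mL and preincubated 10 min at 37 °C with test compound in PBS (pH 7.4; 0.1–0.3 mM) or PBS alone. Agonists were bovine thrombin 0.02 U/mL, collagen 5 μg/mL or ADP 20 μM. Light-transmission aggregometry was run at 37 °C with stirring at 1000 rpm and recorded for at least 8 min.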
# thrombin [3] = target: T1, thrombin (Homo sapiens, UniProt P00734); assay: Intrinsic fluorescence spectrophotometry binding, thrombin; details: after 24 hours at room temperature
# lysozyme [4] = assay: Intrinsic fluorescence spectrophotometry binding, lysozyme control; details: SAB titrated with lysozyme 0 to 95.6 μM, 20 °C
# Summary of the method: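 Intrinsic fluorescence of test compound (27.2 ± 0.4 μM) in PBS, 20 °C, titrated with lysozyme 0–95.6 μM; blank PBS titrated separately. Excitation 382 nm, emission peak ~498 nm, with inner-filter correction. Integrated emission was averaged, normalised and plotted against protein concentration, then fitted to a binding model for apparent Kd. Four trials.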
# human platelet = assay type: cell-based
# lysozyme [5] = assay: Isothermal titration calorimetry, lysozyme control; assay type: binding; details: 20 μM lysozyme, 0.312 mM SAB titrant, 20 °C, PBS pH 7.4
# Summary of the method: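 ITC at 20 °C in PBS pH 7.4 was run with 20 μM lysozyme in the cell and test compound (0.312 mM) as titrant. Protocol: 60 s initial delay, 2 µL purge injection, then 34 injections of 8 µL every 300 s. The first point was discarded, and data were corrected for heat of dilution from titrant-into-buffer runs.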
# [6] = Stability of SAB in solution on storage and freeze-thaw; assay type: physicochemical; details: inhibitory function for platelet aggregation
# human blood clot = assay: Whole blood clot formation assay; details: 0.3 mM SAB
# Summary of the method: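 Blood was diluted 3-fold and treated with test compound (0.3 mM final, in PBS) or blank PBS. It was recalcified with 1 mM CaCl2 plus 2 U/mL thrombin and incubated 90 min at 37 °C. Clots were removed from the serum, and dry weight was measured after 24 h at room temperature (20 °C).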
# [7] = system: cell-free human blood plasma coagulation; assay: Clot turbidity assay; details: read-out: EC50, delay of cell-free human blood plasma coagulation; clot turbidity at 405 nm, 37 °C, 0.1 U/mL thrombin
# human blood coagulation = assay: Thromboelastography; details: 0.3 mM SAB
# Summary of the method: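 Thromboelastography used citrated (3.2%) whole blood from healthy human donors, treated with test compound (0.3 mM) or an equal volume of PBS. Samples were recalcified with 0.2 M CaCl2 stock and analysed on a TEG analyser.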
# thrombin [8] = target: T1, thrombin; assay: Isothermal titration calorimetry, thrombin; assay type: binding; details: ITC, 20 °C, PBS pH 7.4
# [9] = system: human platelet-poor plasma coagulation; assay: Prothrombin time and activated partial thromboplastin time measurement; details: 0.6 mM SAB, human cell-free plasma
# Summary of the method: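 Human platelet-poor plasma was tested in a steel-ball coagulometer. For PT, RecombiPlasTin 2G and its diluent stood 20 min at room temperature, were mixed 1:1 and warmed 5 min at 37 °C, then added to plasma (2:1 v/v). For aPTT, SynthASil was incubated 2 min at 37 °C, then 20 mM CaCl2 was added. Both end-points were time to solid gel.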
# [10] = system: platelets (gel-filtered / PRP); assay: Collagen- and ADP-induced platelet aggregation; assay type: cell-based, human
# Summary of the method: as §1
# [11] = system: thrombus formation in mouse cremaster arterioles; assay: Laser-injury intravital microscopy thrombosis model; details: 0.010 mM final in vivo SAB concentration, jugular vein injection
# Summary of the method: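 Mice received fluorescently labelled anti-GPIb antibody (1 µg/g) through a jugular vein cannula before injury. Test compound was injected via the jugular cannula to a 0.010 mM final in vivo level, calculated from body weight (80 µL/g blood volume). Multiple cremaster arteriole injuries were made with a pulsed nitrogen dye laser. Thrombus formation was imaged by intravital microscopy and quantified as platelet MFI.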
# [12] = system: carotid artery thrombosis; assay: Ferric chloride carotid artery thrombosis model; assay type: in vivo, C57BL/6J mice; details: 15 mpk SAB via tail vein at 50% flow reduction, 10% ferric chloride
# Summary of the method: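 Isoflurane-anaesthetised C57BL/6J mice (>8 weeks, 20–35 g) had filter paper soaked in 10% FeCl3 applied to the carotid adventitia for 180 s. The vessel was rinsed with warm saline. Doppler flow probe recorded flow for 30 min. At 50% flow reduction, test compound (15 mpk, ~0.3 mM blood level) or saline was given via the tail vein. Flow recovery and occlusion time were recorded.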
# [13] = flow cytometry, human platelets
# [14] = flow cytometry, thrombin-stimulated human platelets
substance,measurement,setting,value
Salvianolic acid B [SAB],"human platelet thrombus formation, venous shear rate","[1]; 300 s^−1, collagen-coated chamber",significantly inhibited
same,"human platelet thrombus formation, arterial shear rate","[1]; 1800 s^−1, collagen-coated chamber",significantly inhibited
same,platelet aggregation,[2],completely abolished
same,decrease in the SAB-thrombin complex signal,thrombin [3],less than 3%
same,binding to lysozyme (fluorescence),lysozyme [4],no direct interactions
same,thrombin-induced platelet surface expression of Ricinus communis agglutinin-1 (RCA-1),human platelet,significantly reduced
same,thrombin-induced platelet surface expression of P-selectin,human platelet; [13],significantly reduced
same,thrombin-induced platelet surface expression of annexin-V,human platelet; [13],significantly reduced
same,binding of PAC-1 monoclonal antibody (αIIbβ3 integrin activation),human platelet; [14],significantly decreased
same,binding of fibrinogen (αIIbβ3 integrin activation),human platelet; [14],significantly decreased
same,binding to lysozyme (ITC),lysozyme [5],no interaction
same,effect of prolonged storage in solution and repeated freeze-thaw cycles on SAB,[6],decreased SAB inhibitory function
same,dry weight of the human blood clot,human blood clot,significantly reduced
same,EC50,[7],62 ± 70 µM
same,initiation of human blood coagulation (R-time) in TEG,human blood coagulation,significantly prolonged
same,Hill coefficient nH,thrombin [8],1.1
same,ΔH1,thrombin [8],18 ± 1 kcal/mol
same,ΔH2,thrombin [8],180 ± 6 kcal/mol
same,−TΔS1,thrombin [8],-27 ± 1 kcal/mol
same,−TΔS2,thrombin [8],-185 ± 12 kcal/mol
same,Kd,thrombin [8]; read-out: Kd1,0.62 ± 0.08 µM
same,Kd,thrombin [8]; read-out: dissociation constant Kd2 (weak binding site),37 ± 4 µM
same,activated partial thromboplastin time (aPTT),[9],prolonged
same,prothrombin time (PT),[9],prolonged
same,ADP-induced platelet aggregation,"[10]; PRP, 20 μM ADP",attenuated
same,collagen-induced platelet aggregation,"[10]; gel-filtered platelets, 5 μg/mL collagen",attenuated
same,reduction of thrombus formation in mouse cremaster vessels (platelet MFI),[11],approximately 65% ± 5%
same,carotid blood flow,[12],rescued
same,vessel occlusion (time),[12],prolonged
